# Measured values: ChEMBL document CHEMBL5036385, “Piperazinobenzodiazepinones: New Encephalitic Alphavirus Inhibitors via Ring Expansion of 2-Dichloromethylquinazolinones” (ACS Med Chem Lett, 2022)
# Calls of active or inactive are those of the source. The rule behind the calls is not given here.
# Tested on: Venezuelan equine encephalitis virus
# Experiment: Antiviral activity against Venezuelan equine encephalitis virus co-culture with brain Primary neuron cells HNC001 as reduction on virus titre at 1 uM in Vero 76 cells measured after 18 hrs by TCID50-MTT assay
# Type: functional, organism-based
# Conditions: not given
row,Compound,Activity
1,COc1ccc(N2C(=O)c3cc(C#N)cc(-c4ccc(C)nc4)c3N=C3C2N(C)CCN3C)cc1F (racemic),inactive
2,COc1ccc(N2C(=O)c3cc(C#N)cc(-c4ccc(C)nc4)c3N=C3[C@@H]2N(C)CCN3C)cc1F,inactive
3,COc1ccc(N2C(=O)c3cc(C#N)cc(-c4ccc(C)nc4)c3N=C3[C@H]2N(C)CCN3C)cc1F,inactive

# Tested on: Venezuelan equine encephalitis virus
# Experiment: Antiviral activity against Venezuelan equine encephalitis virus infected in African green monkey Vero 76 cells assessed as reduction on virus yield at 5 uM after 18 hrs of post infection
# Type: functional
# Conditions: not given
row,Compound,Activity
1,COc1ccc(N2C(=O)c3cc(C#N)cc(-c4ccc(C)nc4)c3N=C3C2N(C)CCN3C)cc1F (racemic),5.2
2,CN1CCN(C)C2C1=Nc1ccc([N+](=O)[O-])cc1C(=O)N2c1ccc(F)cc1 (stereo not drawn),2.9
3,COc1ccc(N2C(=O)c3cc([N+](=O)[O-])ccc3N=C3C2N(C)CCN3C)cc1 (stereo not drawn),5.5
4,COc1ccc(N2C(=O)c3cc([N+](=O)[O-])ccc3N=C3C2N(C)CCN3C)cc1F (stereo not drawn),3.7
5,CN1CCN(C)C2C1=Nc1ccc([N+](=O)[O-])cc1C(=O)N2c1ccccc1 (stereo not drawn),2.6
6,COc1ccc(N2C(=O)c3cc(C#N)cc(-c4ccc(C)nc4)c3N=C3[C@@H]2N(C)CCN3C)cc1F,2.7
7,COc1ccc(N2C(=O)c3cc(C#N)cc(N4CCOCC4)c3N=C3C2N(C)CCN3C)cc1F (stereo not drawn),2.5
8,COc1cccc(N2C(=O)c3cc([N+](=O)[O-])ccc3N=C3C2N(C)CCN3C)c1 (stereo not drawn),2.4
9,COc1ccc(N2C(=O)c3cc(C#N)cc(-c4ccc(C)nc4)c3N=C3[C@H]2N(C)CCN3C)cc1F,6.1

# Tested on: Venezuelan equine encephalitis virus
# Experiment: Antiviral activity against Venezuelan equine encephalitis virus infected in African green monkey Vero 76 cells assessed as virus induced cytopathic effect measured after 48 hrs
# Type: functional, organism-based
# Conditions: Vero 76, 48 h
row,Compound,EC50
1,COc1ccc(N2C(=O)c3cc(C#N)cc(-c4ccc(C)nc4)c3N=C3C2N(C)CCN3C)cc1F (racemic),240 nM
2,CN1CCN(C)C2C1=Nc1ccc([N+](=O)[O-])cc1C(=O)N2c1ccc(F)cc1 (stereo not drawn),150 nM
3,COc1ccc(N2C(=O)c3cc([N+](=O)[O-])ccc3N=C3C2N(C)CCN3C)cc1F (stereo not drawn),48 nM
4,CN1CCN(C)C2C1=Nc1ccc([N+](=O)[O-])cc1C(=O)N2c1ccccc1 (stereo not drawn),120 nM
5,COc1ccc(N2C(=O)c3cc(C#N)cc(-c4ccc(C)nc4)c3N=C3[C@@H]2N(C)CCN3C)cc1F,330 nM
6,COc1ccc(N2C(=O)c3cc(C#N)cc(N4CCOCC4)c3N=C3C2N(C)CCN3C)cc1F (stereo not drawn),2500 nM
7,COc1cccc(N2C(=O)c3cc([N+](=O)[O-])ccc3N=C3C2N(C)CCN3C)c1 (stereo not drawn),530 nM
8,COc1ccc(N2C(=O)c3cc(C#N)cc(-c4ccc(C)nc4)c3N=C3[C@H]2N(C)CCN3C)cc1F,500 nM

# Tested on: not listed separately
# Experiment: Aqueous solubility of compound at pH 7.4 measured after 1460 min by HPLC analysis
# Type: physicochemical
# Conditions: buffer
# Summary of the method: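 Kinetic solubility was measured in aqueous PBS buffer at pH 7.4.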
row,Compound,solubility kinetic at 24.33 h
1,COc1ccc(N2C(=O)c3cc(C#N)cc(-c4ccc(C)nc4)c3N=C3C2N(C)CCN3C)cc1F (racemic),2 µM
2,COc1ccc(N2C(=O)c3cc([N+](=O)[O-])ccc3N=C3C2N(C)CCN3C)cc1 (stereo not drawn),0.7 µM
3,COc1ccc(N2C(=O)c3cc([N+](=O)[O-])ccc3N=C3C2N(C)CCN3C)cc1F (stereo not drawn),0.5 µM

# Tested on: Eastern equine encephalitis virus
# Experiment: Antiviral activity against Eastern equine encephalitis virus co-culture with brain Primary neuron cells HNC001 as reduction on virus titre at 1 uM in Vero 76 cells measured after 18 hrs by TCID50-MTT assay
# Type: functional, organism-based
# Conditions: not given
row,Compound,Activity
1,COc1ccc(N2C(=O)c3cc(C#N)cc(-c4ccc(C)nc4)c3N=C3C2N(C)CCN3C)cc1F (racemic),inactive
2,COc1ccc(N2C(=O)c3cc(C#N)cc(-c4ccc(C)nc4)c3N=C3[C@@H]2N(C)CCN3C)cc1F,inactive
3,COc1ccc(N2C(=O)c3cc(C#N)cc(-c4ccc(C)nc4)c3N=C3[C@H]2N(C)CCN3C)cc1F,inactive

# Tested on: Eastern equine encephalitis virus
# Experiment: Antiviral activity against eastern equine encephalitis virus infected in African green monkey Vero 76 cells assessed as virus induced cytopathic effect measured after 48 hrs
# Type: functional, organism-based
# Conditions: Vero 76, 48 h
row,Compound,EC50
1,COc1ccc(N2C(=O)c3cc(C#N)cc(-c4ccc(C)nc4)c3N=C3C2N(C)CCN3C)cc1F (racemic),160 nM
2,CN1CCN(C)C2C1=Nc1ccc([N+](=O)[O-])cc1C(=O)N2c1ccc(F)cc1 (stereo not drawn),110 nM
3,COc1ccc(N2C(=O)c3cc([N+](=O)[O-])ccc3N=C3C2N(C)CCN3C)cc1 (stereo not drawn),33 nM
4,COc1ccc(N2C(=O)c3cc(C#N)cc(-c4ccc(C)nc4)c3N=C3[C@@H]2N(C)CCN3C)cc1F,260 nM
5,COc1ccc(N2C(=O)c3cc(C#N)cc(N4CCOCC4)c3N=C3C2N(C)CCN3C)cc1F (stereo not drawn),1900 nM
6,COc1cccc(N2C(=O)c3cc([N+](=O)[O-])ccc3N=C3C2N(C)CCN3C)c1 (stereo not drawn),500 nM
7,COc1ccc(N2C(=O)c3cc(C#N)cc(-c4ccc(C)nc4)c3N=C3[C@H]2N(C)CCN3C)cc1F,300 nM

# Tested on: Venezuelan equine encephalitis virus
# Experiment: Antiviral activity against Venezuelan equine encephalitis virus co-culture with brain Primary neuron cells HNC001 as reduction on virus titre at 5 uM in Vero 76 cells measured after 18 hrs by TCID50-MTT assay
# Type: functional, organism-based
# Conditions: not given
row,Compound,Activity
1,COc1ccc(N2C(=O)c3cc(C#N)cc(-c4ccc(C)nc4)c3N=C3C2N(C)CCN3C)cc1F (racemic),Active
2,COc1ccc(N2C(=O)c3cc([N+](=O)[O-])ccc3N=C3C2N(C)CCN3C)cc1 (stereo not drawn),Active
3,COc1ccc(N2C(=O)c3cc([N+](=O)[O-])ccc3N=C3C2N(C)CCN3C)cc1F (stereo not drawn),Active
4,COc1ccc(N2C(=O)c3cc(C#N)cc(-c4ccc(C)nc4)c3N=C3[C@@H]2N(C)CCN3C)cc1F,Active
5,COc1ccc(N2C(=O)c3cc(C#N)cc(-c4ccc(C)nc4)c3N=C3[C@H]2N(C)CCN3C)cc1F,Active

# Tested on: Eastern equine encephalitis virus
# Experiment: Antiviral activity against Eastern equine encephalitis virus co-culture with brain Primary neuron cells HNC001 as reduction on virus titre at 5 uM in Vero 76 cells measured after 18 hrs by TCID50-MTT assay
# Type: functional, organism-based
# Conditions: not given
row,Compound,Activity
1,COc1ccc(N2C(=O)c3cc(C#N)cc(-c4ccc(C)nc4)c3N=C3C2N(C)CCN3C)cc1F (racemic),Active
2,COc1ccc(N2C(=O)c3cc([N+](=O)[O-])ccc3N=C3C2N(C)CCN3C)cc1 (stereo not drawn),Active
3,COc1ccc(N2C(=O)c3cc([N+](=O)[O-])ccc3N=C3C2N(C)CCN3C)cc1F (stereo not drawn),Active
4,COc1ccc(N2C(=O)c3cc(C#N)cc(-c4ccc(C)nc4)c3N=C3[C@@H]2N(C)CCN3C)cc1F,Active
5,COc1ccc(N2C(=O)c3cc(C#N)cc(-c4ccc(C)nc4)c3N=C3[C@H]2N(C)CCN3C)cc1F,Active

# Tested on: not listed separately
# Experiment: Metabolic stability in CD-1 mouse liver microsomes assessed as half life measured at 60 mins in presence of NADPH by LC-MS/MS analysis
# Type: ADME, Microsome
# Conditions: 1 h
# Summary of the method: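 Half-life was determined from stability in CD-1 mouse liver microsomes.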
row,Compound,t1/2
1,COc1ccc(N2C(=O)c3cc(C#N)cc(-c4ccc(C)nc4)c3N=C3C2N(C)CCN3C)cc1F (racemic),45 min
2,COc1ccc(N2C(=O)c3cc([N+](=O)[O-])ccc3N=C3C2N(C)CCN3C)cc1 (stereo not drawn),10 min
3,COc1ccc(N2C(=O)c3cc([N+](=O)[O-])ccc3N=C3C2N(C)CCN3C)cc1F (stereo not drawn),10 min

# Tested on: Vero 76
# Experiment: Cytotoxicity against African green monkey Vero 76 assessed as reduction in cell viability measured after 72 hrs
# Type: cell-based
# Conditions: chlorocebus sabaeus, vero 76, 72 h
# Summary of the method: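 Uninfected Vero 76 cells were exposed to compound, and viability was assessed 72 h post-treatment.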
row,Compound,CC50
1,COc1ccc(N2C(=O)c3cc(C#N)cc(-c4ccc(C)nc4)c3N=C3C2N(C)CCN3C)cc1F (racemic),23300 nM
2,CN1CCN(C)C2C1=Nc1ccc([N+](=O)[O-])cc1C(=O)N2c1ccc(F)cc1 (stereo not drawn),> 30000 nM
3,COc1ccc(N2C(=O)c3cc([N+](=O)[O-])ccc3N=C3C2N(C)CCN3C)cc1 (stereo not drawn),> 30000 nM
4,COc1ccc(N2C(=O)c3cc([N+](=O)[O-])ccc3N=C3C2N(C)CCN3C)cc1F (stereo not drawn),> 30000 nM
5,CN1CCN(C)C2C1=Nc1ccc([N+](=O)[O-])cc1C(=O)N2c1ccccc1 (stereo not drawn),> 30000 nM
6,COc1ccc(N2C(=O)c3cc(C#N)cc(-c4ccc(C)nc4)c3N=C3[C@@H]2N(C)CCN3C)cc1F,> 30000 nM
7,COc1ccc(N2C(=O)c3cc(C#N)cc(N4CCOCC4)c3N=C3C2N(C)CCN3C)cc1F (stereo not drawn),> 30000 nM
8,COc1cccc(N2C(=O)c3cc([N+](=O)[O-])ccc3N=C3C2N(C)CCN3C)c1 (stereo not drawn),> 30000 nM

# Tested on: Eastern equine encephalitis virus
# Experiment: Antiviral activity against eastern equine encephalitis virus infected in African green monkey Vero 76 cells assessed as reduction on virus yield at 5 uM after 18 hrs of post infection
# Type: functional
# Conditions: not given
row,Compound,Activity
1,COc1ccc(N2C(=O)c3cc(C#N)cc(-c4ccc(C)nc4)c3N=C3C2N(C)CCN3C)cc1F (racemic),6.9
2,CN1CCN(C)C2C1=Nc1ccc([N+](=O)[O-])cc1C(=O)N2c1ccc(F)cc1 (stereo not drawn),6.1
3,COc1ccc(N2C(=O)c3cc([N+](=O)[O-])ccc3N=C3C2N(C)CCN3C)cc1 (stereo not drawn),7.9
4,COc1ccc(N2C(=O)c3cc([N+](=O)[O-])ccc3N=C3C2N(C)CCN3C)cc1F (stereo not drawn),7.7
5,CN1CCN(C)C2C1=Nc1ccc([N+](=O)[O-])cc1C(=O)N2c1ccccc1 (stereo not drawn),5.7
6,COc1ccc(N2C(=O)c3cc(C#N)cc(-c4ccc(C)nc4)c3N=C3[C@@H]2N(C)CCN3C)cc1F,5.9
7,COc1ccc(N2C(=O)c3cc(C#N)cc(N4CCOCC4)c3N=C3C2N(C)CCN3C)cc1F (stereo not drawn),4
8,COc1cccc(N2C(=O)c3cc([N+](=O)[O-])ccc3N=C3C2N(C)CCN3C)c1 (stereo not drawn),5.7
9,COc1ccc(N2C(=O)c3cc(C#N)cc(-c4ccc(C)nc4)c3N=C3[C@H]2N(C)CCN3C)cc1F,5.2
